{"data": "Results of several laboratories", "target": "TGF-beta receptor type-1 (TGFBR1, Homo sapiens, UniProt P36897)", "Sequence (P36897 34-503, as in one of the studies)": "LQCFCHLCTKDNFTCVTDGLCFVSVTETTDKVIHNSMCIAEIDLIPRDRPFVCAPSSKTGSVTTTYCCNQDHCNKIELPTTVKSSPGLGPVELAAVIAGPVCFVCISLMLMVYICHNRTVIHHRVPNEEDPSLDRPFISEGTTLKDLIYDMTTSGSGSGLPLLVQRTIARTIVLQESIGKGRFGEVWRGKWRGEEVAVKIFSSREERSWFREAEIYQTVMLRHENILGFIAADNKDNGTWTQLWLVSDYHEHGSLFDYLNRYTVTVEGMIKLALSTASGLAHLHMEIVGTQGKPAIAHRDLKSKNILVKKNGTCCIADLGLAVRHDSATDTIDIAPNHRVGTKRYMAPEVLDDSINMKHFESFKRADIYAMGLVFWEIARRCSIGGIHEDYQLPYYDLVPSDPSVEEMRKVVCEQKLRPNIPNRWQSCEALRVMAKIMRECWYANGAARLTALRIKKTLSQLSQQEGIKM", "note": "Lines come from different studies, so protocols differ."}
{"Structure (SMILES)": "COc1cccc(F)c1Cn1cnc(-c2ccncc2)c1-c1ccc(F)cc1", "assay": "cell-free assay, TR-FRET", "conditions": "1 µM", "measurement": "inhibition", "result": "19%"}
{"Structure (SMILES)": "CCOc1cc(-c2nncn2C)ccc1Nc1ncc2cc(C)nc(NCC(C)(C)C)c2n1", "assay": "cell-free assay, TR-FRET", "conditions": "1 µM", "measurement": "inhibition", "result": "≤ 15%"}
{"Structure (SMILES)": "Fc1ccc(-c2c(-c3ccncc3)ncn2-c2ccc3ccccc3c2)cc1", "assay": "cell-free assay, TR-FRET", "conditions": "1 µM", "measurement": "inhibition", "result": "21%"}
{"Structure (SMILES)": "COc1cc(Cl)c(C(=O)N[C@@H](CN[C@H]2CC[C@@H](N)CC2)Cc2ccc(C#N)cc2)cc1-c1ccc(CN[C@H](C)c2ccc(C)cc2)o1", "assay": "enzyme activity, inhibitor", "conditions": "1 µM", "measurement": "remaining activity", "result": "103%"}
{"Structure (SMILES)": "O=C(CSc1nc2nccnc2c(=O)n1CCc1ccccc1)Nc1nccs1", "assay": "enzyme activity, inhibitor", "conditions": "10 µM", "measurement": "inhibition", "result": "1%"}
{"Structure (SMILES)": "NS(=O)(=O)c1cc(NC(=O)Cc2ccccc2)ccc1Oc1cccc(Cl)c1", "assay": "cell-free assay, competition with immobilised ligand", "conditions": "1 µM", "measurement": "remaining binding", "result": "100%"}
{"Structure (SMILES)": "COc1cc(/C=C/C(=O)CC(=O)/C=C/c2ccc(O)c(OC)c2)ccc1O", "assay": "enzyme activity, inhibitor", "conditions": "1 µM", "measurement": "activity vs control", "result": "82%"}
{"Structure (SMILES)": "CSc1cccnc1N1CCN(Cc2nc3ccccc3[nH]2)CC1", "assay": "cell-free assay, competition with immobilised ligand", "conditions": "1 µM", "measurement": "remaining binding", "result": "100%"}
{"Structure (SMILES)": "O=C1NC(=O)c2cc(Nc3ccc(F)cc3)c(Nc3ccc(F)cc3)cc21", "assay": "cell-free assay", "conditions": "0.5 µM", "measurement": "remaining signal", "result": "98.1%"}
{"Structure (SMILES)": "CCOC(=O)c1cc2cc(-c3cc(C(=O)NCc4ccc(C(=O)O)cc4)nn3C)ccc2[nH]1", "assay": "cell-free assay, competition with immobilised ligand", "conditions": "0.1 µM", "measurement": "remaining binding", "result": "100%"}
{"Structure (SMILES)": "CC(C)(C)c1nc(-c2cccc(NS(=O)(=O)c3c(F)cccc3F)c2F)c(-c2ccnc(N)n2)s1", "assay": "enzyme activity, inhibitor, radiometric", "conditions": "1 µM", "measurement": "remaining activity", "result": "22%"}
{"Structure (SMILES)": "c1ccc(-c2[nH]ncc2-c2ccnc3ccccc23)nc1", "assay": "cell-free assay", "conditions": "0.5 µM", "measurement": "remaining signal", "result": "41.6%"}
{"Structure (SMILES)": "Cc1sc(C(=O)NC2COC2)cc1-n1cc(NC(=O)Nc2c(F)cccc2Cl)cn1", "assay": "enzyme activity, inhibitor", "conditions": "10 µM", "measurement": "remaining activity", "result": "104%"}
{"Structure (SMILES)": "COc1cc(Nc2cnc(C#N)c(O[C@H](C)CN(C)C)n2)ncc1-c1cnn(C)c1", "assay": "enzyme activity, inhibitor, radiometric", "conditions": "1 µM", "measurement": "remaining activity", "result": "122%"}
{"Structure (SMILES)": "Fc1ccc(-c2ncn(C3=CCCCC3)c2-c2ccncc2)cc1", "assay": "cell-free assay, TR-FRET", "conditions": "1 µM", "measurement": "inhibition", "result": "19%"}
{"Structure (SMILES)": "COc1cc(-c2cc(-c3ccc(N4CCNCC4)cc3)cnc2C)cc(OC)c1OC", "assay": "enzyme activity, inhibitor", "conditions": "0.1 µM", "measurement": "inhibition", "result": "3%"}
{"Structure (SMILES)": "Cc1ccc(C(=O)Nc2ccc(CN3CCN(C)CC3)c(C(F)(F)F)c2)cc1C#Cc1cnc2cccnn12", "assay": "cell-free assay", "conditions": "23.5 nM", "measurement": "remaining signal", "result": "98%"}
{"Structure (SMILES)": "C#Cc1cccc(Nc2ncnc3cc(OCCOC)c(OCCOC)cc23)c1", "assay": "cell-free assay", "conditions": "0.5 µM", "measurement": "remaining signal", "result": "99.1%"}
{"Structure (SMILES)": "CC(=O)C1=C(C)N(c2cccc(C(F)(F)F)c2)C(=O)N[C@@H]1c1ccc(C#N)nc1", "assay": "cell-free assay, competition with immobilised ligand", "conditions": "1 µM", "measurement": "remaining binding", "result": "99.2%"}
{"Structure (SMILES)": "Cc1ccc(Nc2nccc(N(C)c3ccc4c(C)n(C)nc4c3)n2)cc1S(N)(=O)=O", "assay": "cell-free assay", "conditions": "0.5 µM", "measurement": "remaining signal", "result": "103%"}
{"Structure (SMILES)": "O=C(NS(=O)(=O)c1ccc(NCC2CCOCC2)c([N+](=O)[O-])c1)c1ccc(N2CCN(Cc3ccc(C(F)(F)F)cc3-c3ccc(Cl)cc3)CC2)cc1Oc1cnc2[nH]ccc2c1", "assay": "cell-free assay, competition with immobilised ligand", "conditions": "1 µM", "measurement": "remaining binding", "result": "93%"}
{"Structure (SMILES)": "Fc1ccc(-c2ncn(-c3ccc4ccccc4c3)c2-c2ccncc2)cc1", "assay": "cell-free assay, TR-FRET", "conditions": "1 µM", "measurement": "inhibition", "result": "14%"}
{"Structure (SMILES)": "CN(C)C(=O)Cn1cc(-c2nc(C3(c4ccc(-c5cnc(N)nc5)cc4)CC3)no2)cn1", "assay": "cell-free assay, competition with immobilised ligand", "conditions": "1 µM", "measurement": "remaining binding", "result": "97%"}
{"Structure (SMILES)": "CCN(CC)c1ccc(C2=NNC(=O)CC2C)cc1[N+](=O)[O-] (stereo not shown)", "assay": "enzyme activity, inhibitor", "conditions": "10 µM", "measurement": "remaining activity", "result": "89%"}
{"Structure (SMILES)": "Cc1cc(-n2nc(Cc3cc(F)cc(C(F)(F)F)c3)nc2C)ccc1C(N)=O", "assay": "cell-free assay, competition with immobilised ligand", "conditions": "1 µM", "measurement": "remaining binding", "result": "94%"}
{"Structure (SMILES)": "Cc1cnc(NC2CCOCC2)nc1-n1cnc(C(=O)NC(CN)c2cc(F)cc(Cl)c2)c1 (stereo not shown)", "assay": "enzyme activity, inhibitor, radiometric", "conditions": "1 µM", "measurement": "remaining activity", "result": "98%"}
{"Structure (SMILES)": "NS(=O)(=O)c1cc(NC(=O)C2(c3ccccc3Cl)CC2)ccc1Oc1cccc(Cl)c1", "assay": "cell-free assay, competition with immobilised ligand", "conditions": "1 µM", "measurement": "remaining binding", "result": "82%"}
{"Structure (SMILES)": "COc1cc2ncnc(Nc3ccc(F)c(Cl)c3)c2cc1OCCCN1CCOCC1", "assay": "cell-free assay", "conditions": "0.5 µM", "measurement": "remaining signal", "result": "99.6%"}
